The text below walks through data of ChEMBL document CHEMBL1641440, “Virtual screening based identification of novel small-molecule inhibitors targeted to the HIV-1 capsid” (Bioorg Med Chem, 2011).

For series [1], the system named is Human immunodeficiency virus 1. Put plainly: Antiviral activity against HIV1 3B infected in human MT2 cells assessed as inhibition of viral p24 antigen production after 4 days by ELISA. The format is functional, organism-based. The note with it: Human immunodeficiency virus 1, 3B, MT2, 96 h. In outline:
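MT-2 cells (1 × 10^4) infected with HIV-1 IIIB at 100 TCID50 (0.01 MOI) in RPMI 1640/10% FBS with graded inhibitor concentrations overnight; medium then replaced with fresh medium containing freshly prepared compound. On day 4 supernatant mixed 1:1 with 5% Triton X-100 and p24 measured by ELISA; IC50 = concentration giving 50% reduction in p24 production. Mean ± SD.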

The subject of the next series is MT2. Put plainly: Cytotoxicity against human MT2 cells after 4 days by XTT assay. The note with it: mt2, 96 h. The format is cell-based. In outline:
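XTT assay run in parallel with the MT-2 antiviral assay, with medium in place of virus. Graded compound added to an equal volume of MT-2 cells (1 × 10^5 cells/mL), 37 °C for 4 days. Formazan read at 450 nm (reference 620 nm) 4 h after XTT addition; CC50 = concentration giving 50% cytotoxicity.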

Series [2] relates to Human immunodeficiency virus 1. The note with it: 3B, MT2, 1 ug/mL.

Activity calls are given as the source filed them. The rule behind the calls is not given here.

With `Cc1ccc2[nH]c(=O)c(CN(Cc3cccs3)C(=O)C3CCCCC3)cc2c1`, the IC50 in series [1] is 11.7 µM. In addition, the 50% cytotoxic concentration (CC50) in the series with MT2 was greater than 63.4 µM.

Turning to `Cc1ccc2[nH]c(=O)c(CN(Cc3ccco3)C(=O)c3ccc(Br)cc3)cc2c1`, in series [1], the IC50 came out at 2.16 µM. The compound also came in with a cytotoxic concentration (CC50) in the series on MT2 greater than 55.4 µM.

In the case of `Cc1ccc2[nH]c(=O)c(CN(Cc3ccco3)C(=O)c3ccc(N(C)C)cc3)cc2c1`, the IC50 in series [1] is greater than 24.1 µM.

`Cc1ccc2cc(CN(Cc3ccco3)C(=O)c3cccc(F)c3)c(=O)[nH]c2c1`: in series [1], the IC50 came out at 12.4 µM. Further, the CC50 in the series with MT2 was greater than 51.2 µM.

For `COc1ccc2[nH]c(=O)c(CN(Cc3ccco3)C(=O)c3ccc(C)cc3)cc2c1`, the IC50 in series [1] worked out at 7.87 µM. The cytotoxic concentration (CC50) in the series on MT2 was greater than 31 µM.

On to `Cc1ccc2[nH]c(=O)c(CN(Cc3ccco3)C(=O)c3cccnc3)cc2c1`, for which the 50% inhibitory concentration (IC50) in series [1] is greater than 16.7 µM.

On to `Cc1ccc(CN(Cc2cc3cc(C)ccc3[nH]c2=O)C(=O)c2ccco2)cc1`, for which the IC50 in series [1] was found to be 6.4 µM. For the same compound, the 50% cytotoxic concentration (CC50) with MT2 is greater than 19.8 µM.

As for `Cc1ccc(C(=O)N(Cc2ccco2)Cc2cc3ccc(C)cc3[nH]c2=O)cc1`, the half-inhibitory concentration (IC50) in series [1] was greater than 16.2 µM.

Regarding `Cc1cccc2cc(CN(Cc3ccco3)C(=O)c3ccccc3F)c(=O)[nH]c12`, the IC50 in series [1] was 7.25 µM. The compound further showed a half-maximal cytotoxic concentration (CC50) in the series on MT2 greater than 64 µM.

For the compound `Cc1ccc2[nH]c(=O)c(CN(Cc3ccco3)C(=O)c3ccc(F)c(Cl)c3)cc2c1`, the IC50 in series [1] is 8.2 µM. The CC50 with MT2 was greater than 23.5 µM.

Regarding `CCOc1ccc(C(=O)N(Cc2cccs2)Cc2cc3cc(C)ccc3[nH]c2=O)cc1`, the IC50 in series [1] turned out to be 5 µM. Further, in the series on MT2, the midpoint of cytotoxicity, the CC50, lay at 12.7 µM.

As for `COc1ccc2[nH]c(=O)c(CN(Cc3ccco3)C(=O)c3ccc(Br)cc3)cc2c1`, the 50% inhibitory concentration (IC50) in series [1] is greater than 13 µM.

With `Cc1ccc2[nH]c(=O)c(CN(Cc3ccco3)C(=O)c3ccc(S(N)(=O)=O)cc3)cc2c1`, in series [1], the 50% inhibitory concentration (IC50) was greater than 22.1 µM.

With `COc1ccc2[nH]c(=O)c(CN(Cc3cccs3)C(=O)C3CCCCC3)cc2c1`, the IC50 in series [1] came out at 6.1 µM. Further, the CC50 in the series on MT2 was greater than 48 µM.

As for `Cc1ccc2[nH]c(=O)c(CN(Cc3ccco3)C(=O)c3ccc(O)c(Cl)c3)cc2c1`, the 50% inhibitory concentration (IC50) in series [1] was greater than 23.6 µM.

Consider `Cc1ccc2[nH]c(=O)c(CN(Cc3ccco3)C(=O)c3cc(Cl)c(O)c(Cl)c3)cc2c1`, for which the IC50 in series [1] was greater than 21.9 µM.

As for `Cc1ccc2[nH]c(=O)c(CN(Cc3ccc4c(c3)OCO4)C(=O)c3ccccc3)cc2c1`, the IC50 in series [1] amounted to 5.8 µM. Also, in the series with MT2, the CC50 is greater than 117 µM.

`Cc1cc(=O)n2c3ccccc3n(C[C@H](O)CN3CCOCC3)c2c1C#N`: in series [1], the IC50 turned out to be 30 µM. Also, the half-maximal cytotoxic concentration (CC50) in the series on MT2 is greater than 34.1 µM.

For `Cc1ccc2[nH]c(=O)c(CN(Cc3ccco3)C(=O)c3ccc(Cl)c(N4CCCCC4)c3)cc2c1`, the IC50 in series [1] came out at 7.1 µM. Also, the cytotoxic concentration (CC50) in the series with MT2 is greater than 20.4 µM.

Take `Cc1ccc2[nH]c(=O)c(CN(Cc3ccco3)C(=O)C(F)(F)F)cc2c1`: the IC50 in series [1] is greater than 27.5 µM.

Regarding `Cc1ccc2[nH]c(=O)c(CN(Cc3ccccc3)C(=O)c3ccco3)cc2c1`, the IC50 in series [1] came to 3.09 µM. This compound came in with a CC50 in the series on MT2 greater than 67.1 µM.

`Cc1cccc2cc(CN(Cc3ccco3)C(=O)c3cccs3)c(O)nc12`: in series [1], the half-inhibitory concentration (IC50) is greater than 16.5 µM. The CC50 in the series with MT2 was greater than 66.1 µM.

For the compound `COc1ccc2[nH]c(=O)c(CN(Cc3cccs3)C(=O)c3cccc(C)c3)cc2c1`, the IC50 in series [1] came to 7.9 µM. This compound also yielded a CC50 in the series with MT2 of 25 µM.

As to `Cc1ccc2[nH]c(=O)c(CN(Cc3ccc(Cl)cc3)C(=O)c3cn4cccc(C)c4n3)cc2c1`, in series [1], the IC50 turned out to be 9.27 µM. Also, half-maximal cytotoxicity with MT2 (CC50) was put at 44.5 µM.

For the compound `Cc1ccc2cc(CN(Cc3ccco3)C(=O)c3ccccc3)c(=O)[nH]c2c1`, the IC50 in series [1] is greater than 16.8 µM.

Regarding `Cc1ccc2[nH]c(=O)c(CN(Cc3ccco3)C(=O)c3ccccc3)cc2c1`, the IC50 in series [1] was 9.28 µM. Besides, the 50% cytotoxic concentration (CC50) with MT2 is greater than 67.1 µM.

Turning to `COc1ccc2nc(O)c(CN(Cc3ccco3)C(=O)c3ccccc3)cc2c1`, the half-inhibitory concentration (IC50) in series [1] is greater than 25.7 µM.

Consider `Cc1ccccc1C(=O)N(Cc1ccco1)Cc1cc2cccc(C)c2[nH]c1=O`, for which the IC50 in series [1] was 4.23 µM. In addition, the 50% cytotoxic concentration (CC50) with MT2 is greater than 64.7 µM.

As for `Cc1ccc2[nH]c(=O)c(CN(Cc3ccco3)C(=O)c3ccc(F)c(F)c3)cc2c1`, the half-inhibitory concentration (IC50) in series [1] stood at 4.7 µM. The half-maximal cytotoxic concentration (CC50) with MT2 is greater than 24.5 µM.

As to `Cc1ccc2[nH]c(=O)c(CN(Cc3ccco3)C(=O)c3ccc(C#N)cc3)cc2c1`, in series [1], the IC50 is greater than 25.2 µM.

Consider `Cc1ccc(C(=O)N(Cc2ccco2)Cc2cc3cccc(C)c3[nH]c2=O)cc1`, for which the IC50 in series [1] worked out at 2.67 µM. Moreover, half-maximal cytotoxicity in the series on MT2 (CC50) was put at 9.2 µM.

Regarding `Cc1ccc2[nH]c(=O)c(CN(CC3CCCO3)C(=O)c3ccc(Cl)cc3)cc2c1` (configuration not stated), the IC50 in series [1] was greater than 38.9 µM.

With `Cc1ccc2[nH]c(=O)c(CN(Cc3ccco3)C(=O)c3ccc(F)cc3)cc2c1`, the IC50 in series [1] is greater than 25.6 µM.

As to `Cc1ccc2[nH]c(=O)c(CN(Cc3ccco3)C(=O)c3ccc(Cl)c(Cl)c3)cc2c1`, the concentration for half-maximal inhibition (IC50) in series [1] is 9.2 µM. This compound also had a CC50 in the series on MT2 of 70.7 µM.

For the compound `Cc1ccc2[nH]c(=O)c(CN(Cc3cccs3)C(=O)c3cccs3)cc2c1`, in series [1], the half-inhibitory concentration (IC50) is 11.8 µM. Further, in the series with MT2, the cytotoxic concentration (CC50) was greater than 64 µM.

On to `c1cc(CN2CCCNCCNCCCNCC2)ccc1CN1CCCNCCNCCCNCC1`, for which the inhibition result in series [2] is “Active”.

`Cc1ccc2[nH]c(=O)c(CN(Cc3ccco3)C(=O)CN3CCN(C)CC3)cc2c1`: the IC50 in series [1] is greater than 24.5 µM.

In the case of `Cc1ccc2[nH]c(=O)c(CN(Cc3ccco3)C(=O)c3cnn(C)c3)cc2c1`, the half-maximal inhibitory concentration (IC50) in series [1] was greater than 26.6 µM.

On to `CCc1ccc2[nH]c(=O)c(CN(Cc3ccco3)C(=O)c3ccccc3)cc2c1`, for which the IC50 in series [1] is greater than 13.9 µM.

For `Cc1ccc2[nH]c(=O)c(CN(Cc3ccco3)C(=O)c3ccc(Cl)c(O)c3)cc2c1`, the half-maximal inhibitory concentration (IC50) in series [1] is greater than 23.6 µM.

For the compound `Cc1ccc2[nH]c(=O)c(CN(Cc3cccs3)C(=O)c3ccccc3)cc2c1`, in series [1], the IC50 is greater than 12.9 µM.

As for `Cc1cccc2cc(CN(Cc3ccccc3)C(=O)c3cccc(Cl)c3)c(=O)[nH]c12`, the IC50 in series [1] worked out at 3.59 µM. This compound also showed a CC50 with MT2 greater than 60 µM.

As for `COc1ccc(C(=O)N(Cc2ccco2)Cc2cc3cc(C)ccc3[nH]c2=O)cn1`, the IC50 in series [1] is greater than 24.8 µM.

In the case of `Cc1cccc2cc(CN(Cc3ccco3)C(=O)c3ccccc3)c(=O)[nH]c12`, in series [1], the half-maximal inhibitory concentration (IC50) worked out at 4.02 µM. Besides, the CC50 with MT2 was greater than 67.1 µM.

Consider `COc1ccc(C(=O)N(Cc2ccco2)Cc2cc3ccc(C)cc3[nH]c2=O)cc1`, for which, in series [1], the half-maximal inhibitory concentration (IC50) was greater than 15 µM.

`CCc1ccc2[nH]c(=O)c(CN(Cc3ccco3)C(=O)c3cccs3)cc2c1`: the half-inhibitory concentration (IC50) in series [1] was 12.3 µM. In the series with MT2, this compound returned a CC50 greater than 127 µM.

As to `Cc1ccc2cc(CN(Cc3ccco3)C(=O)c3ccc(C(C)(C)C)cc3)c(=O)[nH]c2c1`, the 50% inhibitory concentration (IC50) in series [1] was greater than 14.6 µM.
